Tests used:
[1] = Plasma and hippocampal levels of 1-DL-MTRP by HPLC-MS/MS in CA/CPR rats; format: in vivo; conditions: rat
[2] = test system: rats resuscitated from cardiac arrest; experiment: CPR outcomes and survival in rat model of electrically induced CA/CPR; format: in vivo
[3] = test system: rats resuscitated from cardiac arrest; experiment: Hemodynamics; format: in vivo, rat; conditions: mean±SD
[4] = test system: rats resuscitated from cardiac arrest; experiment: Myocardial function by transthoracic echocardiography in CA/CPR rats; format: in vivo, rat
Outline: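 Rats were pretreated by gavage with test compound (800 mg/kg per dose) or 1% carboxymethylcellulose 16 and 2 h before 8 min untreated CA and 8 min CPR. At 4 and 96 h post-ROSC, LV systolic function was assessed by transthoracic M-mode, 2D, pulsed, color and tissue Doppler echocardiography. Anaesthesia at 96 h was intraperitoneal thiopental 50 mg/kg, with 10 mg/kg recall doses if needed. Analysis used ordinary 2-way ANOVA with Sidak post hoc.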

[5] = test system: rats resuscitated from cardiac arrest; experiment: Plasma high-sensitivity cardiac troponin T; format: in vivo, rat; conditions: median [quartile 1–quartile 3]
Outline: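 Arterial blood was drawn from the femoral cannula into K3-EDTA tubes 15 min before CA and at 4 and 96 h post-ROSC. Rats had received gavage test compound (800 mg/kg per dose) or carboxymethylcellulose vehicle 16 and 2 h pre-CA, then 8 min CA and 8 min CPR. Plasma hs-cTnT was measured by electrochemiluminescence immunoassay and analysed by ordinary 2-way ANOVA with Sidak test.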

[6] = test system: rats resuscitated from cardiac arrest; experiment: Neurological deficit score; format: in vivo, rat; conditions: 24, 48, 72, and 96 hours post-ROSC, all time points; score 0 (normal) to 500 (brain death)
[7] = test system: IL1β and Arg1 mRNA, brain cortex; experiment: Inflammatory gene expression; format: in vivo, rat; conditions: brain cortex 96 hours post-ROSC; not statistically significant
Outline: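 Male Sprague-Dawley ex-breeder rats underwent 8 min untreated CA and 8 min CPR after gavage with test compound (800 mg/kg per dose) or 1% carboxymethylcellulose vehicle 16 and 2 h before CA; naive rats served as controls. At 96 h post-ROSC, cortical RNA was analysed by SYBR Green real-time PCR with exon-spanning primers and Gapdh reference. Results were calculated by ΔΔCt as fold induction, mean±SD, n=4-6/group, Kruskal-Wallis/Dunn's.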

[8] = test system: kynurenine pathway (IDO, tryptophan→kynurenine step)
[9] = test system: kynurenine pathway (IDO, tryptophan→kynurenine step); conditions: 96 hours post-ROSC
[10] = 2 oral doses of 800 mg/kg 16 and 2 hours before CA, 15 minutes pre-CA and 2 hours post-ROSC
[11] = 2 oral doses of 800 mg/kg 16 and 2 hours before CA, 96 hours post-ROSC

For `Cn1cc(CC(N)C(=O)O)c2ccccc21` (racemic) [1‐DL‐MTRP, 1‐methyl‐DL‐tryptophan], the “1-DL-MTRP plasma concentration, average” value [1, 10] was 34 µg/mL, the “1-DL-MTRP plasma concentration, range” value [1, 10] was 20 to 40 µg/mL and the “1-DL-MTRP hippocampal concentration, average” value [1, 11] was 11.4 µg/g. The “1-DL-MTRP plasma concentration, average” value [1, 11] was 21 µg/mL, the “drug levels (plasma and brain) as molar concentrations” value ([1]; 96 hours post-ROSC) was 52 to 96 µM and the “Resuscitation, no./total” value ([2]; 800 mg/kg by gavage 16 and 2 h before CA, 8 min CA, 8 min CPR) was 15/17. The “Time to ROSC” value ([2]; median [quartile 1–quartile 3]) was 481 [370–482] s, the “4-h survival, no./resuscitated” value ([2]; rat, in vivo) was 15/15 and the “96-h survival, no./resuscitated” value ([2]; rat, in vivo) was 10/15. For the same molecule, the “Shocks to ROSC” value ([2]; rat, in vivo) was 1 no, the “animals that survived up to 96 hours after CA” value ([2]; vehicle 62%) was 66% and the successfully resuscitated animals ([2]; vehicle 84%) was 88%. It also gave a CPP ([3]; PR 10 min) of 57±21 mm Hg, a DAP ([3]; PR 10 min) of 57±21 mm Hg and an HR ([3]; PR 10 min) of 237±54 beats per min. The MAP ([3]; PR 10 min) was 76±20 mm Hg, the SAP ([3]; PR 10 min) was 103±17 mm Hg and the CPP ([3]; PR 1 h) was 84±9 mm Hg. For the same molecule, the DAP ([3]; PR 1 h) was 84±9 mm Hg, the HR ([3]; PR 1 h) was 335±12 beats per min and the MAP ([3]; PR 1 h) was 96±9 mm Hg. It also gave an SAP ([3]; PR 1 h) of 117±9 mm Hg, a CPP ([3]; PR 2 h) of 81±12 mm Hg and a DAP ([3]; PR 2 h) of 81±12 mm Hg. For the same molecule, the HR ([3]; PR 2 h) was 360±20 beats per min, the MAP ([3]; PR 2 h) was 96±13 mm Hg and the SAP ([3]; PR 2 h) was 118±12 mm Hg. It also gave a CPP ([3]; PR 3 h) of 75±15 mm Hg, a DAP ([3]; PR 3 h) of 74±15 mm Hg and an HR ([3]; PR 3 h) of 358±23 beats per min. The MAP ([3]; PR 3 h) was 89±16 mm Hg, the SAP ([3]; PR 3 h) was 111±18 mm Hg and the CPP ([3]; PR 4 h) was 73±20 mm Hg. For the same molecule, the DAP ([3]; PR 4 h) was 78±15 mm Hg, the HR ([3]; PR 4 h) was 351±51 beats per min and the MAP ([3]; PR 4 h) was 94±17 mm Hg. The SAP ([3]; PR 4 h) was 115±17 mm Hg, the CPP ([3]; Pre-CA) was 109±13 mm Hg and the DAP ([3]; Pre-CA) was 114±12 mm Hg. It also gave an HR ([3]; Pre-CA) of 375±34 beats per min, an MAP ([3]; Pre-CA) of 127±13 mm Hg and an SAP ([3]; Pre-CA) of 151±13 mm Hg. For the same molecule, the LVEF ([4]; PR 4 h) was 36.8±3.2%, the LVEF ([4]; PR 96 h) was 75.3±3.2% and the hs-cTnT ([5]; PR 4 h) was 4965 [2978–5242] pg/mL. For the same molecule, the hs-cTnT ([5]; PR 96 h) was 64 [36–278] pg/mL, the hs-cTnT ([5]; Pre-CA) was 98 [66–111] pg/mL and the “NDS values vs vehicle-treated rats” value [6] was “lower”. For the same molecule, the Arg1 gene expression [7] was “tendency towards an increase”, the “CA-induced IL1β upregulation (mRNA)” value [7] was “slightly reduced” and the “plasma kynurenine levels, % lower than in vehicle-treated rats” value ([8]; 15 minutes pre-CA, P=0.0243) was 24%. The “plasma kynurenine levels following CA vs vehicle-treated rats” value ([8]; PR 2 hours and PR 96 hours, same time points) was “markedly lower than in vehicle‐treated rats”, the “hippocampal kynurenine levels vs vehicle-treated rats” value ([9]; P=0.0409, comparable to naive rats) was “significantly lower than in vehicle‐treated rats” and the “hippocampal 5-HT concentrations” value ([9]; vs naive rats) was “superimposable to those measured in naive rats”.

Source: publication PMC9075408 (Journal of the American Heart Association: Cardiovascular …, 2021)
